Test results from ChEMBL document CHEMBL3352728, “Synthesis and biological evaluation of 1,2,3-triazole linked aminocombretastatin conjugates as mitochondrial mediated apoptosis inducers” (Bioorg Med Chem, 2014).
The source made the active and inactive calls. The rule behind the calls is not given here.

Assays:
[1] = tested on: HeLa; assay: Cytotoxicity against human HeLa cells after 48 hrs by MTT assay; format: functional, cell-based
Procedure, shortened: (§1)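 MTT assay. Cells seeded at 1×10^4 per well in DMEM with 10% FBS and grown 24 h at 37 °C under CO2. Compounds diluted in medium, vehicle control included, 48 h exposure. MTT (5 mg/mL stock) added for 4 h, formazan dissolved in DMSO, absorbance read at 570 nm. IC50 taken as the average of three independent experiments.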

[2] = tested on: HepG2; assay: Cytotoxicity against human HepG2 cells after 48 hrs by MTT assay; format: functional, cell-based; details: HepG2, 48 h; procedure, shortened: as §1
[3] = tested on: A549; assay: Cytotoxicity against human A549 cells after 48 hrs by MTT assay; format: functional, cell-based; details: A549, 48 h; procedure, shortened: as §1
[4] = tested on: ACHN; assay: Cytotoxicity against human ACHN cells after 48 hrs by MTT assay; format: functional, cell-based; procedure, shortened: as §1
[5] = tested on: MCF7; assay: Cytotoxicity against human MCF7 cells after 48 hrs by MTT assay; format: functional, cell-based; details: MCF7, 48 h; procedure, shortened: as §1
[6] = biological target: Tubulin (Homo sapiens) (UniProt P68371+Q9H4B7+P0DPH7+P68366+Q13509+Q71U36+P04350+Q3ZCM7+P07437+P68363+Q9BQE3+Q6PEY2+Q13885+Q9BVA1+Q9BUF5); assay: Binding affinity to tubulin (unknown origin) incubated for 60 mins by colchicine competition assay; format: protein-complex assay
Procedure, shortened: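 Tubulin (3 μM) incubated with test agents (5, 10, 15, 20 μM) with and without 3 μM colchicine in 30 mM Tris buffer, 60 min at 37 °C. Tubulin–colchicine fluorescence read at ex 350/em 435 nm. Compound-alone signal subtracted from the compound+colchicine signal, Tris blank subtracted, values normalized to DMSO control. CA-4 positive control, taxol negative control.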

Row | Activity [6] | Structure (SMILES) | IC50 [1] [nM] | IC50 [2] [nM] | IC50 [3] [nM] | IC50 [4] [µM] | IC50 [5] [nM]
1 | – | COc1ccc(Cn2cc(C(=O)Nc3c(/C=C\c4cc(OC)c(OC)c(OC)c4)ccc(OC)c3O)nn2)cc1 | 3540 | 1200 | 1450 | 5.89 | 2620
2 | – | COc1cccc(Cn2cc(C(=O)Nc3cc(/C=C\c4cc(OC)c(OC)c(OC)c4)cc(OC)c3OC)nn2)c1 | 570 | 513 | 406 | 2.89 | 1270
3 | – | COc1ccc(/C=C\c2cc(OC)c(OC)c(OC)c2)c(NC(=O)c2cn(Cc3ccc(F)cc3)nn2)c1O | 330 | 354 | 568 | 3.39 | 1860
4 | – | COc1ccc(/C=C\c2cc(OC)c(OC)c(OC)c2)cc1NC(=O)c1cn(Cc2cc(OC)c(OC)c(OC)c2)nn1 | 190 | 620 | 89 | 2.04 | 1510
5 | – | COc1ccc(/C=C\c2cc(OC)c(OC)c(OC)c2)c(NC(=O)c2cn(Cc3cc(OC)c(OC)c(OC)c3)nn2)c1O | 770 | 1700 | 830 | 5.13 | 2400
6 | – | COc1cc(/C=C\c2cc(OC)c(OC)c(OC)c2)cc(NC(=O)c2cn(Cc3ccc(F)cc3)nn2)c1OC | 320 | 1360 | 66 | 3.09 | 897
7 | inactive | CC(=O)O[C@H]1C(=O)[C@@]2(C)[C@H]([C@H](OC(=O)c3ccccc3)[C@]3(O)C[C@H](OC(=O)[C@H](O)[C@@H](NC(=O)c4ccccc4)c4ccccc4)C(C)=C1C3(C)C)[C@]1(OC(C)=O)CO[C@@H]1C[C@@H]2O | – | – | – | – | –
8 | – | COc1ccc(/C=C\c2cc(OC)c(OC)c(OC)c2)cc1NC(=O)c1cn(Cc2cccc(Oc3ccccc3)c2)nn1 | 3230 | 3720 | 2570 | 5.74 | 4190
